Reference: article PMC11645202 (Bioorganic & medicinal chemistry, 2024)
Like-named read-outs stand apart in the source and are kept apart here. Marks after values point to notes of the source that are not given here.

How the values were obtained:
[1] = test system: MCF-7 human breast carcinoma cells; settings: read-out: MCF-7 IC50; inhibition of growth; cited from earlier work
[2] = test system: A-10 cells; settings: read-out: A-10 EC50 (cellular microtubule loss); cited from earlier work
[3] = test system: tubulin; settings: compound 5 μM, cited from earlier work
[4] = test system: tubulin; test: Inhibition of tubulin polymerization; type: biochemical; settings: for IC50: read-out: Tubulin Assembly IC50, tubulin at 10 μM
[5] = test system: pancreatic cancer cells (MiaPaca-2); test: Cytotoxicity in pancreatic cancer cells, Promega CellTiter assay kit; type: cell-based
[6] = test system: A-10 cells; test: Cellular microtubule loss by indirect immunofluorescence; type: cell-based; settings: 20 μM compound 8c; 15 μM compound 13; 2.5 μM compound 18 (Figure 5)
[7] = test system: MCF-7 human breast carcinoma cells; test: MCF-7 cell proliferation assay; type: cell-based
Outline: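 MCF-7 human breast carcinoma cells grown 24 h without drug, then 48 h with varying concentrations of test compound. Growth read as total cell protein by sulforhodamine B staining; IC50 taken as concentration inhibiting cell growth.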

[8] = test system: colon cancer cell line HCT-16; test: Cytotoxicity in colon cancer cells, Promega CellTiter assay kit; type: cell-based

Q: With COc1ccc(/C=C\c2cc(OC)c(OC)c(OC)c2)cc1O [CA-4, Combretastatin A-4] as the compound, how does the IC50 [1] read?
A: The IC50 was 32 ± 20 nM.

Q: And the EC50 [2]?
A: The EC50 was less than 25 nM.

Q: Which results are given for COc1ccc(/C=C\c2cc(OC)c(OC)c(OC)c2)cc1B(O)O [Compound 1]?
A: IC50 [1]: 17 ± 5 nM; [3H]Colchicine Binding inhibition ([3]; tubulin 1 μM, [3H]colchicine 5 μM): 79 ± 2^e %

Q: For COc1cc(/C=C\c2ccccc2B(O)O)cc(OC)c1OC [Compound 8a, {2-[(Z)-2-(3,4,5-trimethoxyphenyl)vinyl]phenyl}boronic acid], which IC50 [4] is on record?
A: The IC50 was greater than 40000 nM.

Q: What about the “activity in MiaPaca-2 (in words)” value [5] of the same compound?
A: The value was “potency comparable to that of CA-4 and phenstatin”.

Q: Which “effects on interphase microtubules in A-10 cells” value [6] does the source give for COc1cc(/C=C\c2ccc(B(O)O)cc2)cc(OC)c1OC [Compound 8c, {4-[(Z)-2-(3,4,5-trimethoxyphenyl)vinyl]phenyl}boronic acid] here?
A: The value was “disrupted microtubules and loss of the microtubule network”.

Q: Which “lower potency compared to 1 in inhibiting tubulin polymerization” value ([4]; relative to compound 1) does the source give for COc1cc(/C=C\c2cnc(OC)c(B(O)O)c2)cc(OC)c1OC [Compound 13, {2-Methoxy-5-[(Z)-2-(3,4,5-trimethoxyphenyl)vinyl]pyridin-3-yl}boronic acid] here?
A: The value was 20 fold.

Q: And the “cytotoxicity in MCF-7 cells (in words)” value [7]?
A: The value was “mid-nanomolar cytotoxicity”.

Q: And the “lower activity compared to 1 in inhibition of MCF-7 cell proliferation” value ([7]; relative to compound 1)?
A: Its value is 23 fold.

Q: And the “effects on interphase microtubules in A-10 cells” value [6]?
A: The value was “disrupted microtubules and loss of the microtubule network”.

Q: What about the IC50 ([8]; HCT16, read-out: IC50 in HCT-16) of the same compound?
A: The IC50 was less than 5000 nM.

Q: What does the source list for COc1ccc(C(=O)c2cc(OC)c(OC)c(OC)c2)cc1B(O)O [Compound 18, [2-Methoxy-5-(3,4,5-trimethoxybenzoyl)phenyl]boronic acid]?
A: cytotoxicity in MCF-7 cells (in words) [7]: mid-nanomolar cytotoxicity; effects on interphase microtubules in A-10 cells [6]: disrupted microtubules and loss of the microtubule network; activity in MiaPaca-2 (in words) [5]: potency comparable to that of CA-4 and phenstatin

Q: With COc1cc(C(=O)c2cnc(OC)c(B(O)O)c2)cc(OC)c1OC [Compound 22, [2-Methoxy-5-(3,4,5-trimethoxybenzoyl)pyridin-3-yl]boronic acid] as the compound, how does the IC50 [4] read?
A: The IC50 was greater than 40000 nM.

Q: And the “activity (in words)” value ([4]; tubulin-based assays)?
A: The value was “no activity”.

Q: And the “activity in HCT-16 (in words)” value [8]?
A: Its value is “dramatically reduced activity”.

Q: And the “activity in MiaPaca-2 (in words)” value [5]?
A: Its value is “dramatically reduced activity”.

Q: For COc1ccc(C(=O)c2cc(OC)c(OC)c(OC)c2)cc1O [Phenstatin, reference compound], which IC50 [1] is on record?
A: The IC50 was 440 ± 70 nM.

Q: And the “[3H]Colchicine Binding inhibition” value [3]?
A: Its value is 86^f %.
